Screening results from PubChem.
TAAR1 antagonist: antagonists of human TAAR1; CHO RD-HGA16 TAAR1, Fluo-8 calcium fluorescence, antagonist; Q96RJ0; inhibition, % at 3 µM; 360,000 tested, 1.5% active;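 active means inhibition above a per-plate cutoff, the mean inhibition of test compounds on that plate plus 3 SD, cut at about 49% in these data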
Target sequence (Q96RJ0 whole entry, looked up): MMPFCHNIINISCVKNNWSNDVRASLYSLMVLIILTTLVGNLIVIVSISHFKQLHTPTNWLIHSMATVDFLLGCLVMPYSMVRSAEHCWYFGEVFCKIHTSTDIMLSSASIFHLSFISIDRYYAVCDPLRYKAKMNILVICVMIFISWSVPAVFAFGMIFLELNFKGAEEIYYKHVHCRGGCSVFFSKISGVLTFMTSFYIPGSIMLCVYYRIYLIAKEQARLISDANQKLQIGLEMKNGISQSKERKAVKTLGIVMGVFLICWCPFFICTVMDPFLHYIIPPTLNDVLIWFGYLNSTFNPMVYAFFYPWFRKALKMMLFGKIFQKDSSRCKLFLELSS
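Test system: RD-HGA16 CHO cells with stable hTAAR1 and Gα16 / Probe or stimulus: EC80 β-phenethylamine stimulus / Times: seeding 17-24 h prior, 75-min 37 °C, 30-min RT dye loading / Detection: Fluo-8 calcium-sensitive fluorescence / Read-out basis: % inhibition scaled between DMSO and EC80 PEA controls / Repeats: singlicate, one well per test compound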
TAAR1 ag: agonists of human TAAR1; Q96RJ0; CHO RD-HGA16 TAAR1, Fluo-8 calcium fluorescence; vehicle wells 0%, saturating PEA agonist 100%; activation, % at 3 µM; 360,000 tested, 0.99% active;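 active means activation above the mean activation of all test compounds in the run plus 3 SD, cut at about 38% in these data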
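Assay system – CHO-derived RD-HGA16 cells with stable Gα16 and human TAAR1 · Compound dosing – one-point dosing at 3 µM (nominal) · Incubation – 17-24 h seeding, 75 min 37 °C dye, 30 min RT · Measured by – kinetic Fluo-8 calcium fluorescence · Control set – DMSO vehicle as 0%, PEA at EC100 as 100% · Repeats – single well for each compound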
V1R ag counter: counter-screen for oxytocin receptor agonists: human V1a receptor agonists; CHO-V1R cells, Fluo-8 calcium fluorescence, agonist mode; 0% DMSO, 100% 3 nM vasopressin; activation, % at 3 µM; 320,000 tested, 0.25% active; P37288;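 active means activation above the mean activation of all tested compounds plus 3 SD, per screening run, cut at about 20% in these data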;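 further: signal is peak over basal fluorescence ratio across a 100 second FLIPR read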
OXTR potentiator: human OXTR potentiation; CHO-OTR cells, Fluo-8 calcium fluorescence, potentiator mode; 0% = oxytocin EC15, 100% = EC100; AID 2445; P30559; activation, % at 3 µM; 320,000 tested, 0.061% active;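 active means activation above that plate's cutoff, the mean activation of tested compounds plus 3 SD, cut at about 6.6% in these data, passing the limit was not always enough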
Target sequence (P30559 whole entry, looked up): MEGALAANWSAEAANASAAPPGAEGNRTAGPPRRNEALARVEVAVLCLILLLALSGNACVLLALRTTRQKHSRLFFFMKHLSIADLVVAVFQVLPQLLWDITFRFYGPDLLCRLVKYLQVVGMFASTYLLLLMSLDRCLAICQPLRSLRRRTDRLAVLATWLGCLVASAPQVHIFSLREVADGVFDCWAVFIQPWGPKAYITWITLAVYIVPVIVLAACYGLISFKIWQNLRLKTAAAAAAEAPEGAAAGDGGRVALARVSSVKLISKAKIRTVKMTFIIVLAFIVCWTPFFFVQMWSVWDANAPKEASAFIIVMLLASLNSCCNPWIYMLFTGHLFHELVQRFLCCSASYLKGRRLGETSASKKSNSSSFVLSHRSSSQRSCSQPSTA
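Material: CHO-OTR cells, human receptor; compound dosing: single dose, 3.0 µM nominal final compound concentration; schedule: 6 min compound pre-incubation at room temperature, 100 s kinetic read; measured by: kinetic Fluo-8 calcium fluorescence; read-out basis: % activation vs EC15 and EC100 oxytocin; controls: EC15 oxytocin alone as 0%, 75 nM oxytocin as 100%; replicates: singlicate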
OXTR ag: human OXTR agonism | P30559 | CHO-OTR cells, Fluo-8 calcium fluorescence; normalized: DMSO 0%, oxytocin 100% | activation, % at 3 µM | 320,000 tested, 0.32% active | AID 2435;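 active means activation above the mean of all tested compounds plus 3 SD, cutoff set per screening run, cut at about 20% in these data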;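 further: peak over basal fluorescence ratio from a 100 s FLIPR kinetic read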
nonsel antag count: counter-screen for TAAR1 antagonists: nonselective antagonists; AID 651780; 2,400 tested, 77% active; shares compounds with TAAR1 antagonist; counterscreen cell line, calcium fluorescence, antagonist mode; inhibition, % at 3 µM; in the data active means inhibition above about 22%;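 further: CHO-Ga16 host cells stimulated with ATP at an EC80 level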
TAAR1 antag conf: confirmation of human TAAR1 antagonists. shares compounds with TAAR1 antagonist. TAAR1-expressing cells, fluorescence antagonist read-out. inhibition, % at 3 µM. 2,400 tested, 40% active. AID 651785; in the data active means inhibition above about 49%;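 further: CHO-Ga16 host cells challenged with agonist PEA near its EC80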
Ga16 ag counter: nonselective Ga16 agonist in TAAR1 antagonist counter-screen; shares compounds with TAAR1 antagonist; Ga16-expressing cells, calcium fluorescence, agonist counterscreen; activation, % at 3 µM; 2,400 tested, 18% active; in the data active means activation above about 12%
TAAR1 ag counter: counter-screen for human TAAR1 antagonists: TAAR1 agonists | hTAAR1 cell line, fluorescence activation, agonist mode | shares compounds with TAAR1 antagonist | 2,400 tested, 2% active | activation, % at 3 µM; in the data active means activation above about 37%;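 further: CHO cells stably expressing TAAR1 with calcium dye readout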
A number is an active result. Only some compounds are listed: those with a hit (about 2.3% of all), similar ones and a draw of the others.

How did CC(C)C(=O)Nc1cccc(C(=O)OCC(=O)c2ccc(Cl)cc2Cl)c1 do in these assays?
TAAR1 antagonist: 78; TAAR1 ag: inactive; V1R ag counter: inactive; OXTR potentiator: inactive; OXTR ag: inactive; nonsel antag count: 54; TAAR1 antag conf: 61; Ga16 ag counter: 14; TAAR1 ag counter: inactive

What do the screens show for `CN1N=C2c3ccccc3CCCC2C1c1ccc(F)cc1` (centres undefined)?
TAAR1 antagonist: inactive; TAAR1 ag: inactive; V1R ag counter: inactive; OXTR potentiator: inactive; OXTR ag: inactive

What do the screens show for `CC(=O)c1cccc(OCC(=O)Nc2ccccc2N2CCOCC2)c1`?
TAAR1 antagonist: 51; TAAR1 ag: inactive; V1R ag counter: inactive; OXTR potentiator: inactive; OXTR ag: inactive; nonsel antag count: inactive; TAAR1 antag conf: inactive; Ga16 ag counter: inactive; TAAR1 ag counter: inactive

What do the screens show for `COc1ccc(N2CCN(C(=O)c3ccc(NS(=O)(=O)c4ccc(F)c(F)c4)cc3)CC2)cc1`?
TAAR1 antagonist: inactive; TAAR1 ag: inactive; V1R ag counter: inactive; OXTR potentiator: inactive; OXTR ag: inactive

How did O=C1c2ccccc2C(=O)N1Nc1ccccc1 do in these assays?
TAAR1 antagonist: inactive; TAAR1 ag: inactive; V1R ag counter: inactive; OXTR potentiator: inactive; OXTR ag: inactive

What do the screens show for `Cc1nc2scc(-c3ccccc3)c2c(=O)n1N=C1C=CC(=O)C=C1`?
TAAR1 antagonist: 62.2; TAAR1 ag: inactive; nonsel antag count: 55.5; TAAR1 antag conf: 54.0; Ga16 ag counter: inactive; TAAR1 ag counter: inactive

What do the screens show for `COc1ccccc1NC(=O)Nc1ccc(NC(=O)c2ccccc2O)cc1`?
TAAR1 antagonist: 61.0; TAAR1 ag: inactive; V1R ag counter: inactive; OXTR potentiator: inactive; OXTR ag: inactive; nonsel antag count: 39.0; TAAR1 antag conf: inactive; Ga16 ag counter: inactive; TAAR1 ag counter: inactive

Results for CC(OC(=O)c1ccncc1)C(=O)NC1CCCC1 (centres undefined) ?
TAAR1 antagonist: inactive; TAAR1 ag: inactive; V1R ag counter: inactive; OXTR potentiator: inactive; OXTR ag: inactive

What do the screens show for `O=C(CC(=O)c1ccccc1)Nc1cc([N+](=O)[O-])ccc1Cl`?
TAAR1 antagonist: 77.4; TAAR1 ag: inactive; V1R ag counter: inactive; OXTR potentiator: inactive; OXTR ag: inactive; nonsel antag count: 34.7; TAAR1 antag conf: 54.6; Ga16 ag counter: inactive; TAAR1 ag counter: inactive

Results for Cc1nc2ccn(Cc3ccccc3)c(=O)c2cc1C(=O)N1CCN(c2ccccc2)CC1 ?
TAAR1 antagonist: inactive; TAAR1 ag: inactive; V1R ag counter: inactive; OXTR potentiator: inactive; OXTR ag: inactive

Results for Cc1cc(C(=O)COC(=O)C2=COCCO2)c(C)n1-c1ccc2c(c1)OCO2 ?
TAAR1 antagonist: inactive; TAAR1 ag: inactive; V1R ag counter: inactive; OXTR potentiator: inactive; OXTR ag: inactive

What do the screens show for `Cc1nn(C)cc1CNC(=O)c1ccc(F)cc1`?
TAAR1 antagonist: inactive; TAAR1 ag: inactive; V1R ag counter: inactive; OXTR potentiator: inactive; OXTR ag: inactive

What do the screens show for `COCC#Cc1cnc2c(c1)C(=O)N([C@@H](C)CO)C[C@H](C)[C@H](CN(C)C(=O)c1ccc3c(c1)OCO3)O2`?
TAAR1 antagonist: inactive; TAAR1 ag: inactive

What do the screens show for `Cc1c(NC(=S)NC(=O)c2sc3ccccc3c2Cl)cccc1C(=O)O`?
TAAR1 antagonist: inactive; TAAR1 ag: inactive; V1R ag counter: inactive; OXTR potentiator: inactive; OXTR ag: inactive

Results for O=C(Cc1ccccc1F)Nc1nc(-c2ccc(F)c(F)c2)cs1 ?
TAAR1 antagonist: 68; TAAR1 ag: inactive; V1R ag counter: inactive; OXTR potentiator: inactive; OXTR ag: inactive; nonsel antag count: 24; TAAR1 antag conf: 50; Ga16 ag counter: inactive; TAAR1 ag counter: inactive

What do the screens show for `O=[N+]([O-])c1ccc(NC(=S)NCc2ccncc2)cc1`?
TAAR1 antagonist: inactive; TAAR1 ag: inactive; V1R ag counter: inactive; OXTR potentiator: inactive; OXTR ag: inactive

What do the screens show for `NS(=O)(=O)c1ccc(CCNC(=O)c2ccc3c(c2)N(Cc2ccccc2)CCS3)cc1`?
TAAR1 antagonist: 82.6; TAAR1 ag: inactive; V1R ag counter: inactive; OXTR potentiator: inactive; OXTR ag: inactive; nonsel antag count: 38.8; TAAR1 antag conf: 61.8; Ga16 ag counter: inactive; TAAR1 ag counter: inactive

How did C=CC[C@H](CC(=O)N(CCO)Cc1ccccc1)C(=O)N[C@@H](COC(=O)[C@@H](CC=C)CC(=O)OC(C)(C)C)Cc1c[nH]c2ccccc12 do in these assays?
TAAR1 antagonist: 68; TAAR1 ag: inactive; V1R ag counter: inactive; OXTR potentiator: inactive; OXTR ag: inactive; nonsel antag count: 32; TAAR1 antag conf: inactive; Ga16 ag counter: inactive; TAAR1 ag counter: inactive

What do the screens show for `O=C(N[C@H](C(=O)N1CCC[C@H]1C(=O)NCc1ccccc1)C1CCCCC1)c1ccccc1`?
TAAR1 antagonist: inactive; TAAR1 ag: inactive

What do the screens show for `COc1ccc(Nc2cc(C)nc(NCc3ccccc3)n2)cc1`?
TAAR1 antagonist: inactive; TAAR1 ag: inactive; V1R ag counter: inactive; OXTR potentiator: inactive; OXTR ag: inactive

Results for Cc1nn(Cc2c(F)c(F)c(F)c(F)c2F)c(C)c1NC(=O)c1ccc(COc2ccccc2Cl)cc1 ?
nonsel antag count: inactive; Ga16 ag counter: inactive

How did COc1ccccc1NS(=O)(=O)c1ccc2oc(SCC(C)=O)nc2c1 do in these assays?
TAAR1 antagonist: inactive; TAAR1 ag: inactive; V1R ag counter: inactive; OXTR potentiator: inactive; OXTR ag: inactive

Results for COc1cccc(-c2nn(-c3ccccc3)cc2C(=O)Nc2nccs2)c1 ?
TAAR1 antagonist: 65.3; TAAR1 ag: inactive; V1R ag counter: inactive; OXTR potentiator: inactive; OXTR ag: inactive; nonsel antag count: inactive; TAAR1 antag conf: 49.2; Ga16 ag counter: inactive; TAAR1 ag counter: inactive

What do the screens show for `Cc1ccc2c(c1)C(=O)C(=O)N2Cc1ccc(Cl)cc1`?
TAAR1 antagonist: 55; TAAR1 ag: inactive; V1R ag counter: inactive; OXTR potentiator: inactive; OXTR ag: inactive; nonsel antag count: inactive; TAAR1 antag conf: inactive; Ga16 ag counter: inactive; TAAR1 ag counter: inactive

Results for Cn1c(NC(=O)c2cccc(Cn3cc(Cl)cn3)c2)nc2ccccc21 ?
TAAR1 antagonist: inactive; TAAR1 ag: inactive; V1R ag counter: inactive; OXTR potentiator: inactive; OXTR ag: inactive
